Common to all, as to type: cell-based
For series [1], the target named is T1, Toll-like receptor 4 (Mus musculus, UniProt Q9QUK6).
T1 sequence (Q9QUK6 whole entry): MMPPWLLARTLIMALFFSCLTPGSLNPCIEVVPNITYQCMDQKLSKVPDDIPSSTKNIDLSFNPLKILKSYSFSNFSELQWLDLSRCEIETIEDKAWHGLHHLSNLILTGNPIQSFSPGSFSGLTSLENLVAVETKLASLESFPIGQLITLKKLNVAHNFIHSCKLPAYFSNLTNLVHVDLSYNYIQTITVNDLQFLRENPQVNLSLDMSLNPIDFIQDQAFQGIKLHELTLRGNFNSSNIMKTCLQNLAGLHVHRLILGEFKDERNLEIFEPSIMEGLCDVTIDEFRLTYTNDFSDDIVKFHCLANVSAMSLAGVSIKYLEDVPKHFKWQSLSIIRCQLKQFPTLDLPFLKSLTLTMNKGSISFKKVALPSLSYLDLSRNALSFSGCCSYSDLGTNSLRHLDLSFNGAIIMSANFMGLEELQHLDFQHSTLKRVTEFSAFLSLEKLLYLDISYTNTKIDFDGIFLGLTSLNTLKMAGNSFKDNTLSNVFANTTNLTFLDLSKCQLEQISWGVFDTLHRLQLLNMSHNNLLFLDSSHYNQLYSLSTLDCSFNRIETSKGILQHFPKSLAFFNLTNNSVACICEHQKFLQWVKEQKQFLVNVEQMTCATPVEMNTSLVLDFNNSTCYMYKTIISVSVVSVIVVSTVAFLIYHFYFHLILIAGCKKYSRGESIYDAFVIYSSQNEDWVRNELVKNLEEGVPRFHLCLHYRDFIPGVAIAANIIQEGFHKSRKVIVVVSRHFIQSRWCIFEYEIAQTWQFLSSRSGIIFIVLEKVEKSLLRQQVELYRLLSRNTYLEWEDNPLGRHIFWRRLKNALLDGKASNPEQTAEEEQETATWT
In words: Inhibition of TLR4 in LPS-stimulated mouse RAW264.7 cells assessed as reduction of NO production after 24 hrs. The method, boiled down: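 RAW 264.7 cells at 7.5×10^4/well were incubated 24 h, moved to fresh RPMI 1640, treated with vehicle or compound, and stimulated with LPS 20 ng/mL for 24 h. Nitrite in the medium was reacted with 2,3-diaminonaphthalene (0.05 mg/mL in 0.62 M HCl) for 15 min in the dark, NaOH was added, and […] was read at 450 nm.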

The target of another series is TLR2/TLR6 (Mus musculus) (UniProt Q9QUN7+Q9EPW9). The series can be described thus: Inhibition of TLR2/TLR6 in FSL1-stimulated mouse RAW264.7 cells at 0.6 uM after 24 hrs. The method in brief: (§1)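 RAW 264.7 cells were stimulated with the TLR-selective ligand named in the line, in the presence or absence of compound (0.6 μM). NO was then measured by the nitrite protocol: 7.5×10^4 cells/well, RPMI 1640, 24 h. 2,3-diaminonaphthalene was added, then NaOH, and […] read at 450 nm. Mean ±SD of 3 experiments, each run in triplicate.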

Series [2] has as its target TLR7 and TLR8 (Mus musculus) (UniProt P58681+P58682). In words: Inhibition of TLR7/TLR8 in R848-stimulated mouse RAW264.7 cells at 0.6 uM after 24 hrs. The method in brief:
as §1

The target in series [3] is T1, Toll-like receptor 4. The series can be described thus: (§2) Inhibition of TLR4 in LPS-stimulated mouse RAW264.7 cells assessed as reduction of IL1-beta production after 24 hrs by ELISA. The method in brief: (§3)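 RAW 264.7 cells (5×10^5/well, 6-well plates) were treated with or without LPS and then with compound for 24 h. Cells were lysed and IL-1β was measured in the lysate by ELISA, normalized to total protein.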
On the technique in general: An ELISA detects its analyte on a solid surface through an enzyme-linked reagent.

The target of series [4] is T2, Toll-like receptor 4 (Mus musculus) (UniProt Q9QUK6).
T2 sequence (whole entry): T1 sequence (Q9QUK6 whole entry)
Described as §2. The method, boiled down: as §3

In series [5] the target is T1, Toll-like receptor 4. In words: (§4) Inhibition of TLR4 in LPS-stimulated mouse RAW264.7 cells assessed as reduction of TNFalpha production after 24 hrs by ELISA. The method in brief: (§5)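 RAW 264.7 cells (5×10^5/well, 6-well plates) were treated with or without LPS and then with compound for 24 h. Culture supernatant was harvested and clarified, and TNF-α was measured by ELISA.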

In series [6] the target is T2, Toll-like receptor 4 (Mus musculus). The description is as §4. The method, boiled down: as §5
Series [7] shares this target. The series can be described thus: Inhibition of TLR4 in LPS-stimulated mouse BV2 cells assessed as reduction of NF-kappaB activation after 24 hrs by Dual-GLO luciferase assay. Conditions: BV-2. The method, boiled down: (§6)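 BV-2 cells stably carrying an NF-κB dual-luciferase reporter were kept in DMEM/10% FBS with puromycin (3 μg/mL) and seeded at 1×10^4/well. After 24 h the medium was switched to Opti-MEM/0.5% FBS. Compound was added, followed by LPS 200 ng/mL for 24 h. Read-out was the Firefly/Renilla luciferase ratio (Dual-Glo).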

A further series deals with RAW264.7. The series can be described thus: Cytotoxicity against mouse RAW264.7 cells assessed as cell viability up to 10 uM after 24 hrs by WST-1 assay. The settings on record: raw264.7, 24 h. The method, boiled down:
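WST-1 viability assay: RAW 264.7 cells at 2×10^4 cells/well, cultured 24 h at 37°C, then moved to serum-free medium and treated with vehicle or compound (10 mM DMSO stocks) for 24 h. WST-1 reagent added for 30 min at 37°C; absorbance read at 490 nm.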

The target in series [8] is Toll-like receptor 1/2 (Mus musculus) (UniProt Q9QUN7+Q9EPQ1). The series can be described thus: Inhibition of TLR1/TLR2 in Pam3CSK4-stimulated mouse RAW264.7 cells at 0.6 uM after 24 hrs. The method in brief: as §1
For series [9], the target named is T3, Toll-like receptor 3 (Mus musculus) (UniProt Q99MB1).
T3 sequence (whole entry): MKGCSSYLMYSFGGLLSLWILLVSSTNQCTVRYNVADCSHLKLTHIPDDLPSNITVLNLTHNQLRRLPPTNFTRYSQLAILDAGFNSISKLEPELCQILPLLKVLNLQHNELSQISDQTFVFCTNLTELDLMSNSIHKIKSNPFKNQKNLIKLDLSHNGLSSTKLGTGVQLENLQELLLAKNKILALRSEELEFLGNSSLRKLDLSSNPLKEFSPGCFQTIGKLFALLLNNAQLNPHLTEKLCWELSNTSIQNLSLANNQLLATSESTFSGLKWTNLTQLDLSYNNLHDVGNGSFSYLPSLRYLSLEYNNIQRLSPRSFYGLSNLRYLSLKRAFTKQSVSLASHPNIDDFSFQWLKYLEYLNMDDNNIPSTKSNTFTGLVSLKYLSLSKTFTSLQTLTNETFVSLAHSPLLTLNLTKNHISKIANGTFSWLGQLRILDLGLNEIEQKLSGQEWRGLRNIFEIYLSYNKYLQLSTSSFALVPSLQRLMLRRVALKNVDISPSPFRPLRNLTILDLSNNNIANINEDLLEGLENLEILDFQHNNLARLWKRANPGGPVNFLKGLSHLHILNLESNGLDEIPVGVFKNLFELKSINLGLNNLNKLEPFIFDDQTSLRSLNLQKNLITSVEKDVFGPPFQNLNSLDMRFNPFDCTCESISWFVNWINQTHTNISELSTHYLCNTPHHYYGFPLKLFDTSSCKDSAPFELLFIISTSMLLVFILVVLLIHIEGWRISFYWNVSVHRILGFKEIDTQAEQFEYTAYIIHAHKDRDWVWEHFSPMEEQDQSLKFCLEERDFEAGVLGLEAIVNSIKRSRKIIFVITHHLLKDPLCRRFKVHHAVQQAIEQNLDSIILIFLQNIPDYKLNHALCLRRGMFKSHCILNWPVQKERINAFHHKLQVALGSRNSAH
In words: Inhibition of TLR3 in poly(I:C)-stimulated mouse RAW264.7 cells at 0.6 uM after 24 hrs. The method, boiled down:
as §1

In series [10] the target is T2, Toll-like receptor 4 (Mus musculus). In words: Inhibition of TLR4 in LPS-stimulated mouse RAW264.7 cells assessed as reduction of TNFalpha production at 3 to 10 uM after 24 hrs by ELISA. The method, boiled down:
as §5

For series [11] the target is unchanged. In words: Inhibition of TLR4 in LPS-stimulated mouse RAW264.7 cells assessed as reduction of IL1-beta production at 3 to 10 uM after 24 hrs by ELISA. The method, boiled down:
as §3

Series [12] shares this target. In words: Inhibition of TLR4 in LPS-stimulated mouse BV2 cells assessed as reduction of NF-kappaB activation up to 10 uM after 24 hrs by Dual-GLO luciferase assay. Conditions: BV-2. The method, boiled down:
as §6

The IC50 is the concentration needed to halve the response being measured.

Molecules are shown by their SMILES. The source made the active and inactive calls. No cut-off for these calls is given here.

Chain of TLR7 and TLR8 (Mus musculus) (P58681 whole entry, looked up): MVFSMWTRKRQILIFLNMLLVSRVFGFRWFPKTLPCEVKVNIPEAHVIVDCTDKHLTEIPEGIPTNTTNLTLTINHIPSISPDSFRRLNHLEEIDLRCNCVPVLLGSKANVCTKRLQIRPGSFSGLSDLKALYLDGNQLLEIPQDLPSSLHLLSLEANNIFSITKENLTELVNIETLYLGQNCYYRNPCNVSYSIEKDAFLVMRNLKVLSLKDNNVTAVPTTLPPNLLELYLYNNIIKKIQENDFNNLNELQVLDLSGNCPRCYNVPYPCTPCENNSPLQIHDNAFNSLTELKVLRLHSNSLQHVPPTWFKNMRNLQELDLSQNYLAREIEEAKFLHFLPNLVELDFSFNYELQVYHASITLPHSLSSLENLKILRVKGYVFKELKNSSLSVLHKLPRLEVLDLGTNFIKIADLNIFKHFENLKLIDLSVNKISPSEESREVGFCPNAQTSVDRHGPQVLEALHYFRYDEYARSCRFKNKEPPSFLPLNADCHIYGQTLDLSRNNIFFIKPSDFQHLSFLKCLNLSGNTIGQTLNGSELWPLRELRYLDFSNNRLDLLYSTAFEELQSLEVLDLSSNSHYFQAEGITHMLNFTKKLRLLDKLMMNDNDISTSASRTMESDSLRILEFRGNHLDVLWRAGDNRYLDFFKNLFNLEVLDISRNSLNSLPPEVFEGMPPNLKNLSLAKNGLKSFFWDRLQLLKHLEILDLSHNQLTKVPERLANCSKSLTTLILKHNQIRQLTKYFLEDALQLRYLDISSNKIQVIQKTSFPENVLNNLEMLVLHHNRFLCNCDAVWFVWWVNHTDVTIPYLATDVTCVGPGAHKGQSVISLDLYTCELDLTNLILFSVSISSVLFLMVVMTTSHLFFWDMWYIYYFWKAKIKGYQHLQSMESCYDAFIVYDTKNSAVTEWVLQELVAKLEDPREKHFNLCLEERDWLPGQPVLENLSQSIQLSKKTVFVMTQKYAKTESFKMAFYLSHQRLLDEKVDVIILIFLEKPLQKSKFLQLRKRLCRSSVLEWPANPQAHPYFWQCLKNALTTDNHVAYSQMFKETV
Chain of TLR7 and TLR8 (Mus musculus) (P58682 whole entry, looked up): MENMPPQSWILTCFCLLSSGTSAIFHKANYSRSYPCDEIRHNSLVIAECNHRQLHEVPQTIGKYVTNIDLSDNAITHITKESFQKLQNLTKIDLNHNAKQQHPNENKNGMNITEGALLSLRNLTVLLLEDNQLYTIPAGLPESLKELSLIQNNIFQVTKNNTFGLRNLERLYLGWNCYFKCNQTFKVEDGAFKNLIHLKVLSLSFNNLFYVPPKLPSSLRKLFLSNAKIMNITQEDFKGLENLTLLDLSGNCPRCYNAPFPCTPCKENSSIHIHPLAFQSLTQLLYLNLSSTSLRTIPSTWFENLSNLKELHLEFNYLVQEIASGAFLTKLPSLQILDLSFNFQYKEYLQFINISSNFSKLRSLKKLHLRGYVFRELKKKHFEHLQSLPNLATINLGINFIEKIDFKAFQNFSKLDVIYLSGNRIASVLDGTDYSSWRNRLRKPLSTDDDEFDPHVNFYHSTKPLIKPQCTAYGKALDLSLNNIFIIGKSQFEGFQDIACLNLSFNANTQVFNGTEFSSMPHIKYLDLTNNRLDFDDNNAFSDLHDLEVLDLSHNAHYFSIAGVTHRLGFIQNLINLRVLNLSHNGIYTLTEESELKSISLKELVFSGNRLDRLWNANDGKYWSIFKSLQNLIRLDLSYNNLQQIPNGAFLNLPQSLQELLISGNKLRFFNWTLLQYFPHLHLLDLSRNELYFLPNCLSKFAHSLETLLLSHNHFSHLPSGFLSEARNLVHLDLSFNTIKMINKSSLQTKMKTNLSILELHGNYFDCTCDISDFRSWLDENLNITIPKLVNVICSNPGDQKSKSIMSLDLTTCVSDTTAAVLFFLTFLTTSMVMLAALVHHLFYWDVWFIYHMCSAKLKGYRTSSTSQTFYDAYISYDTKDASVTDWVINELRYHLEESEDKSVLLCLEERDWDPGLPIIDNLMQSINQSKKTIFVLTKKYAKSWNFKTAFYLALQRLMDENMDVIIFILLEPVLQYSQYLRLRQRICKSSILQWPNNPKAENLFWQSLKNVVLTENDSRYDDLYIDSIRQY

Take `COC(=O)C(=CC1CCCCC1)C(=O)OC`: on Toll-like receptor 4 [1], the IC50 came out at 78200 nM.

In the case of `COc1cc(/C=C/C(=O)CC(=O)/C=C/c2ccc(O)c(OC)c2)ccc1O` [CURCUMIN], the IC50 at Toll-like receptor 4 [1] worked out at 6000 nM.

As for `COC(=O)C(=Cc1ccc(OC)cc1OC)C(=O)OC`, the IC50 on Toll-like receptor 4 [1] is 820 nM.

Regarding `COC(=O)C(=Cc1ccc(F)cc1)C(=O)OC`, the half-maximal inhibitory concentration (IC50) at Toll-like receptor 4 [1] is 710 nM.

Consider `COC(=O)C(=Cc1ccc(C(=O)OC)cc1)C(=O)OC`, for which the half-inhibitory concentration (IC50) at Toll-like receptor 4 [1] was 1330 nM.

In the case of `COC(=O)C(=Cc1cccc(OC)c1)C(=O)OC`, the 50% inhibitory concentration (IC50) at Toll-like receptor 4 [1] is 3720 nM.

Consider `COC(=O)C(=Cc1cccc(F)c1)C(=O)OC`, for which the IC50 at Toll-like receptor 4 [1] was 2530 nM.

For `COC(=O)C(=Cc1ccc(Cl)cc1)C(=O)OC`, the IC50 at Toll-like receptor 4 [1] came to 1540 nM.

For `COC(=O)C(=Cc1ccccc1[N+](=O)[O-])C(=O)OC`, on TLR2/TLR6 (Mus musculus), the inhibition result was “Active”. For the same compound, the inhibition entry in series [2], in [8] and in [9] was “inactive” throughout. Also, the concentration for half-maximal inhibition (IC50) at Toll-like receptor 4 [3] amounted to 420 nM; on Toll-like receptor 4 [5], 1540 nM; in series [7] it was 5.92 µM; at Toll-like receptor 4 [1], 310 nM. For the same compound, the inhibition result in [4], in series [6] and in series [7] was “Dose-dependent effect” throughout. The Activity result with RAW264.7 was “Non-toxic”.

Regarding `COC(=O)C(=Cc1ccccc1)C(=O)OC`, the IC50 on Toll-like receptor 4 [1] was determined as 820 nM.

As to `COC(=O)C(=Cc1ccccc1F)C(=O)OC`, the IC50 on Toll-like receptor 4 [1] came to 330 nM.

`COC(=O)C(=Cc1ccc(OC)cc1)C(=O)OC`: the IC50 on Toll-like receptor 4 [1] was found to be 1240 nM.

As for `O=C(O)C(=Cc1ccccc1F)C(=O)O`, the concentration for half-maximal inhibition (IC50) at Toll-like receptor 4 [1] is 410 nM.

In the case of `COC(=O)C(=Cc1ccc(N(C)C)cc1)C(=O)OC`, the IC50 on Toll-like receptor 4 [1] was 3110 nM.

With `O=C(O)C(=Cc1ccccc1)C(=O)O`, at Toll-like receptor 4 [1], the half-maximal inhibitory concentration (IC50) is 930 nM.

With `COC(=O)C(=Cc1cccc([N+](=O)[O-])c1)C(=O)OC`, the IC50 on Toll-like receptor 4 [1] turned out to be 2130 nM.

Consider `O=C(O)C(=Cc1ccccc1[N+](=O)[O-])C(=O)O`, for which the 50% inhibitory concentration (IC50) on Toll-like receptor 4 [1] is 520 nM.

As to `COC(=O)C(Cc1ccccc1[N+](=O)[O-])C(=O)OC`, the inhibition entry in series [10], in series [11] and in series [12] was “inactive” in each case. The half-inhibitory concentration (IC50) at Toll-like receptor 4 [1] is greater than 100000 nM.

Regarding `COC(=O)C(=Cc1ccccc1Cl)C(=O)OC`, at Toll-like receptor 4 [1], the 50% inhibitory concentration (IC50) came to 820 nM.

Turning to `COC(=O)/C=C/c1ccccc1[N+](=O)[O-]`, the IC50 at Toll-like receptor 4 [1] stood at 4530 nM.

For `COC(=O)C(=Cc1ccc(F)cc1F)C(=O)OC`, the concentration for half-maximal inhibition (IC50) on Toll-like receptor 4 [1] came to 420 nM.

Consider `COC(=O)C(=Cc1ccc([N+](=O)[O-])cc1)C(=O)OC`, for which the 50% inhibitory concentration (IC50) at Toll-like receptor 4 [1] turned out to be 820 nM.

As to `COC(=O)C(=Cc1ccccc1OC)C(=O)OC`, the IC50 at Toll-like receptor 4 [1] was 740 nM.

`COc1ccc(C=C(C(=O)O)C(=O)O)cc1`: the IC50 at Toll-like receptor 4 [1] was determined as 1440 nM.

Values taken from ChEMBL document CHEMBL2146360, “Selection, synthesis, and anti-inflammatory evaluation of the arylidene malonate derivatives as TLR4 signaling inhibitors” (Bioorg Med Chem, 2012).
